pIC50, pKi: −log10 of the molar value.
Experiments:
[1] = system: Liver microsomes; assay: Metabolic stability in human liver microsomes assessed as microsomal intrinsic clearance rate; type: ADME, Microsome
In short: (§1)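 Human liver microsomes, 10-min incubation. Metabolic stability given as % compound remaining. Microsomal intrinsic clearance rate (nmol/min/mg) is based on the % remaining after 10 min.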

[2] = Permeability across Caco-2 cells; type: ADME, cell-based; conditions: human, read-out: permeability
[3] = Clearance in dog at 0.5 mg/kg, iv; type: ADME, organism-based, Canis lupus familiaris; design: dose 0.5 mg/kg, route intravenous; conditions: in vivo
In short: (§2)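 Dogs. Intravenous dose 0.5 mg/kg, used for clearance (L/kg/h), steady-state volume of distribution (L/kg) and iv half-life.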

[4] = Volume of distribution at steady state in dog at 0.5 mg/kg, iv; type: ADME, organism-based, Canis lupus familiaris; design: dose 0.5 mg/kg, route intravenous; conditions: in vivo, read-out: Vdss; in short: as §2
[5] = Half life in dog at 0.5 mg/kg, iv; type: ADME, organism-based, Canis lupus familiaris; design: dose 0.5 mg/kg, route intravenous; conditions: in vivo; in short: as §2
[6] = Half life in dog at 0.2 mg/kg, po; type: ADME, organism-based, Canis lupus familiaris; design: dose 0.2 mg/kg, route oral; conditions: in vivo
[7] = Bioavailability in dog at 0.2 mg/kg, po; type: ADME, organism-based, Canis lupus familiaris; conditions: in vivo; in short: as §2
[8] = Metabolic stability in human liver microsomes after 10 mins; type: ADME, Microsome; conditions: read-out: Stability; in short: as §1
[9] = target: T1, Coagulation factor X (Homo sapiens, UniProt P00742); assay: Inhibition of human factor 10a
[10] = Cytotoxicity against HEK cells; type: cell-based; conditions: Homo sapiens, HEK293
[11] = target: Vitamin K-dependent protein C (Homo sapiens, UniProt P04070); assay: Inhibition of human activated protein C
[12] = target: T2, Coagulation factor VII (Homo sapiens, UniProt P08709); assay: Inhibition of human factor 7a
T2 sequence (P08709 whole entry): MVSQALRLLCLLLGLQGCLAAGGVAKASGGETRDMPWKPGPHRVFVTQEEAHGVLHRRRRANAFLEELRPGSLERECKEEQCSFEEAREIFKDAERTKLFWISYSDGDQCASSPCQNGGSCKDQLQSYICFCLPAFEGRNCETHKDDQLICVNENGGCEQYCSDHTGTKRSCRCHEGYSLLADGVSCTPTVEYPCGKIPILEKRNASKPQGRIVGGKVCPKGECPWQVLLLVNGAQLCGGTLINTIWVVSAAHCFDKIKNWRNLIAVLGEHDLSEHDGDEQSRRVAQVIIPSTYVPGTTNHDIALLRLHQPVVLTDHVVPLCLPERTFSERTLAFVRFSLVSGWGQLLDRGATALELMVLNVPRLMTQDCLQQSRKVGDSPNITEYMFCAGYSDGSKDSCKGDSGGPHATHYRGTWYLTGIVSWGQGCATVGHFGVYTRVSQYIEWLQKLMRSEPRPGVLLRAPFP

[13] = Inhibition of human chymotrypsin
[14] = target: Plasma kallikrein (Homo sapiens, UniProt P03952); assay: Inhibition of human plasma kallikrein; type: cell-free
[15] = target: Trypsin (Homo sapiens, UniProt P07477+P07478+P35030); assay: Inhibition of human trypsin; type: protein assay
[16] = target: Plasminogen (Homo sapiens, UniProt P00747); assay: Inhibition of human Plasmin
[17] = target: Tissue-type plasminogen activator (Homo sapiens, UniProt P00750); assay: Inhibition of human tissue plasminogen activator
[18] = target: Urokinase-type plasminogen activator (Homo sapiens, UniProt P00749); assay: Inhibition of human urokinase
[19] = target: Coagulation factor XI (Homo sapiens, UniProt P03951); assay: Inhibition of human factor 11a
[20] = target: Prothrombin (Homo sapiens, UniProt P00734); assay: Inhibition of human thrombin
[21] = target: T1, Coagulation factor X; assay: Inhibition of human factor 10a in presence of prothrombin at 25 degC
In short: (§3)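 Purified human factor Xa. […] Prothrombinase-type inhibition measured with prothrombin as substrate at 25 °C, and with saturating prothrombin at 37 °C. Values are averages of at least 2 determinations.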

[22] = target: T1, Coagulation factor X; assay: Inhibition of human factor 10a in presence of saturating prothrombin at 37 degC; in short: as §3
[23] = target: T1, Coagulation factor X; assay: Inhibition of human factor 10a in presence of tripeptide substrate at 25 degC
[24] = target: T1, Coagulation factor X; assay: Inhibition of human factor 10a in presence of tripeptide substrate at 37 degC

T1 sequence (P00742 41-179 limits assumed): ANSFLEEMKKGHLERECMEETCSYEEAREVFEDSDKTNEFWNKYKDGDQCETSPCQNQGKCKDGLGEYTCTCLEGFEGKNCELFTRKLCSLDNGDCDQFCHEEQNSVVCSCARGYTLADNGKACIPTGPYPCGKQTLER
T1 sequence (P00742 235-488 limits assumed): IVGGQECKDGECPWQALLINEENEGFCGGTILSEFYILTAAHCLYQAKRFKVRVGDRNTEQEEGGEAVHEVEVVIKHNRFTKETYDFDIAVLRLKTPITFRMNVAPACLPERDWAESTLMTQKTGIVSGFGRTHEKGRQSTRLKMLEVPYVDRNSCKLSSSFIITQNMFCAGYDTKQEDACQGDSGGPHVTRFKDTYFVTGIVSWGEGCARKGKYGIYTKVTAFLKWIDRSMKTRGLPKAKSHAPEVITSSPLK
Chain of Coagulation factor XI (P03951 19-387 limits assumed): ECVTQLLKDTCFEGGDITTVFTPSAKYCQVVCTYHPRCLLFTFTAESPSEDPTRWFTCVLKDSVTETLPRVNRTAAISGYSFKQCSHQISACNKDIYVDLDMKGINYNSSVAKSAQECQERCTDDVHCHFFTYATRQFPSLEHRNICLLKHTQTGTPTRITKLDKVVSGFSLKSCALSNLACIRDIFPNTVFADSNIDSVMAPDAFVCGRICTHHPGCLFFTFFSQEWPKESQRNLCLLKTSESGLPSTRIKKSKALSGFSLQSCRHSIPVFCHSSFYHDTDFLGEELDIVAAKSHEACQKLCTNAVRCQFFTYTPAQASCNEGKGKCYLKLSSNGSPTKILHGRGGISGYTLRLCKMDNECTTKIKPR
Chain of Coagulation factor XI (P03951 388-625 limits assumed): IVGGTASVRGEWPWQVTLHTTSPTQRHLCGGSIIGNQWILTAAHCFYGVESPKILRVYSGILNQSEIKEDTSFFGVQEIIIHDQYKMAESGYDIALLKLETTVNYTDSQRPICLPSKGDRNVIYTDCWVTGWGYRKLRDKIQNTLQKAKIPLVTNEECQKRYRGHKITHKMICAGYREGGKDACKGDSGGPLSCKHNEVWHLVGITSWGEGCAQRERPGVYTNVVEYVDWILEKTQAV
Chain of Plasminogen (P00747 97-580 limits assumed): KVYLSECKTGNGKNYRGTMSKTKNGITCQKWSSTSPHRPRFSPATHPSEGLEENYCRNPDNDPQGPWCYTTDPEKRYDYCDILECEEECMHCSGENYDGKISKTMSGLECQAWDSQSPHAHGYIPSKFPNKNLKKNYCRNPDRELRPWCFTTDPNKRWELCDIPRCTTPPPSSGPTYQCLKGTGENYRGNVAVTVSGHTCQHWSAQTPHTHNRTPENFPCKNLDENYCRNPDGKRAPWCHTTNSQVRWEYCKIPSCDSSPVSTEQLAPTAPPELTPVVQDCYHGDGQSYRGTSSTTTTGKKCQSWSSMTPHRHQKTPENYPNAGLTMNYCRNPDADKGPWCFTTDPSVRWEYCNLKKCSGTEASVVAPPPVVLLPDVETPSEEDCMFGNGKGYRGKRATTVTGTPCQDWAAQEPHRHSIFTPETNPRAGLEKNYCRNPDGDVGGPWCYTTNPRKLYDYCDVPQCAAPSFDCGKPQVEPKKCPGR
Chain of Plasminogen (P00747 581-810 limits assumed): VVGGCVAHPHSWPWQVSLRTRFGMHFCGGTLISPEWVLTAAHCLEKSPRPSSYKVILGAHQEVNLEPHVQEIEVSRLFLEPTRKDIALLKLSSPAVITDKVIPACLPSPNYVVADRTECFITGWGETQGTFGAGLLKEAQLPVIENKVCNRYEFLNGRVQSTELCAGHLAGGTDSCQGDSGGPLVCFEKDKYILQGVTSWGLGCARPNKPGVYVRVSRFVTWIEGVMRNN
Chain of Vitamin K-dependent protein C (P04070 43-197 limits assumed): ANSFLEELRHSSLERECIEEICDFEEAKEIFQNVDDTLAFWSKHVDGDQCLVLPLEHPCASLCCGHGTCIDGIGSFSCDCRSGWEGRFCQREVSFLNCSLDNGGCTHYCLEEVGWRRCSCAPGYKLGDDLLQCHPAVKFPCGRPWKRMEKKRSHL
Chain of Vitamin K-dependent protein C (P04070 212-461 limits assumed): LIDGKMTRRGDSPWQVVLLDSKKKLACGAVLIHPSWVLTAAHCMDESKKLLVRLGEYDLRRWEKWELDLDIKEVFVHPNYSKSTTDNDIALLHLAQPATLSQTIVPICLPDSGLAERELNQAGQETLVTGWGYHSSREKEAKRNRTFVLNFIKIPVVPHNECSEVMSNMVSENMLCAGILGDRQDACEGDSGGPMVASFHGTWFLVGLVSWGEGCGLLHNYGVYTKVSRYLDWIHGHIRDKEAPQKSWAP
Chain of Plasma kallikrein (P03952 20-390 limits assumed): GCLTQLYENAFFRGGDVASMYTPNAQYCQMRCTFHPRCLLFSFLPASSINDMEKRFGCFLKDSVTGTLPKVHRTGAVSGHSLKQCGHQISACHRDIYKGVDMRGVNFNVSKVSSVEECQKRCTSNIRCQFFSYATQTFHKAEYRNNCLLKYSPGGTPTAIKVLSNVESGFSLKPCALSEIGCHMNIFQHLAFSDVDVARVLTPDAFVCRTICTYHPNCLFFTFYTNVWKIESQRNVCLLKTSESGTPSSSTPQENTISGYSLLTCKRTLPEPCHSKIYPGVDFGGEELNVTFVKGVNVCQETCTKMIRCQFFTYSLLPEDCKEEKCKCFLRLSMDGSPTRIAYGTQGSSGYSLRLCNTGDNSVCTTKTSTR
Chain of Plasma kallikrein (P03952 391-638 limits assumed): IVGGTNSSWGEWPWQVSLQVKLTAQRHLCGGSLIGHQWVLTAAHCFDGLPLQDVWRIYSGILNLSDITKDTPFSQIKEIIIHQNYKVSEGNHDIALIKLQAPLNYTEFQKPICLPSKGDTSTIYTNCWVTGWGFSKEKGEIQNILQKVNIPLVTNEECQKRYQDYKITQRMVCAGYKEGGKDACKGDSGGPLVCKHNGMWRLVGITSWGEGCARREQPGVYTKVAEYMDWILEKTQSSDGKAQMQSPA
Chain of Tissue-type plasminogen activator (P00750 whole entry): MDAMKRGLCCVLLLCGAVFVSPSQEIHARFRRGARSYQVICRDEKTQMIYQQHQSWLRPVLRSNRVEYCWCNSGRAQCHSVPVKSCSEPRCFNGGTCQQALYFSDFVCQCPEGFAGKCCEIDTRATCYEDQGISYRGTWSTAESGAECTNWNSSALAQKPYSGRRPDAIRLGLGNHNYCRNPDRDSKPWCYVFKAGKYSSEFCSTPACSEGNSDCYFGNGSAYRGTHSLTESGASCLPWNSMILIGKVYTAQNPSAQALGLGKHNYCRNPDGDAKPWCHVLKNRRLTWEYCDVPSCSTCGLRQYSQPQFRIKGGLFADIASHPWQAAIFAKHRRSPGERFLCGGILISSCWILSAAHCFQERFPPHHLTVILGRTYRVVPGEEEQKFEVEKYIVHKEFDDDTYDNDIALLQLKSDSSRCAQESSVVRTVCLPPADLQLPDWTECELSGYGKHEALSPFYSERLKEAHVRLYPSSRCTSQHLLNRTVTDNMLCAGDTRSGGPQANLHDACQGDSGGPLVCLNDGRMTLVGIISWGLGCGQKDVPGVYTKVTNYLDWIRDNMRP

Compound | clearance [3] | Vd [4] | half-life [5] | half-life [6] | bioavailability [7] | pKi [9] | CL [1] | pIC50 [10] | pKi [11] | pKi [12] | pKi [13] | pKi [14] | Ki [15] | pKi [16] | pKi [17] | pKi [18] | pKi [19] | pKi [20] | also measured
O=C(N[C@H]1CCC[C@H]1NC(=O)c1ccc(Cl)s1)c1ccc(-n2ccccc2=O)cc1 | 11.7 mL/min/kg | 0.8 L/kg | 0.7 h | 0.7 h | 60% |  |  |  |  |  |  |  |  |  |  |  |  |  | clearance [1]: 0.063 nmol/min/mg; Papp [2]: 9.2 ×10⁻⁶ cm/s; remaining at 10 min [8]: 79%
CS(=O)(=O)N1C[C@H](NC(=O)c2ccc(-n3ccccc3=O)cc2)[C@H](NC(=O)c2ccc(Cl)s2)C1 |  |  |  |  |  | 9.36 | 0 nmol/mg/min | < 4.00 |  |  |  |  |  |  |  |  |  |  | 
CN(C)C(=O)N1C[C@H](NC(=O)c2ccc(-n3ccccc3=O)cc2)[C@H](NC(=O)c2ccc(Cl)s2)C1 |  |  |  |  |  | 9.25 | 0 nmol/mg/min | < 4.00 |  |  |  |  |  |  |  |  |  |  | 
O=C(N[C@H]1C[C@H](CO)C[C@H]1NC(=O)c1ccc(Cl)s1)c1ccc(-n2ccccc2=O)cc1 |  |  |  |  |  | 9.25 |  |  | < 4.68 | < 4.96 | < 4.70 | < 4.97 | > 5 µM | < 4.66 | < 4.68 | < 4.85 |  |  | remaining at 10 min [8]: 100%
O=C(N[C@H]1COC[C@H]1NC(=O)c1ccc(Cl)s1)c1ccc(-n2ccccc2=O)cc1 | 26.7 mL/min/kg | 1 L/kg | 1.2 h | 1.2 h | 97% | 8.59 | 0.031 nmol/mg/min |  | < 4.68 | < 4.96 | < 4.70 |  | > 5 µM | < 4.66 | < 4.68 | < 4.85 | < 4.96 | < 4.92 | 
O=C(N[C@H]1CNC[C@H]1NC(=O)c1ccc(Cl)s1)c1ccc(-n2ccccc2=O)cc1 |  |  |  |  |  | 8.02 | 0 nmol/mg/min | < 4.00 |  |  |  |  |  |  |  |  |  |  | 
CCC(=O)N1C[C@H](NC(=O)c2ccc(-n3ccccc3=O)cc2)[C@H](NC(=O)c2ccc(Cl)s2)C1 |  |  |  |  |  | 8.70 |  | < 4.00 |  |  |  |  |  |  |  |  |  |  | 
CC(C)C(=O)N1C[C@H](NC(=O)c2ccc(-n3ccccc3=O)cc2)[C@H](NC(=O)c2ccc(Cl)s2)C1 |  |  |  |  |  | 8.89 | 0 nmol/mg/min | < 4.00 |  |  |  |  |  |  |  |  |  |  | 
O=C(N[C@H]1CN(C(=O)OCC2c3ccccc3-c3ccccc32)C[C@H]1NC(=O)c1ccc2c(Cl)c[nH]c2c1)c1ccc(-n2ccccc2=O)cc1 |  |  |  |  |  | 6.79 |  | < 4.00 |  |  |  |  |  |  |  |  |  |  | 
CCS(=O)(=O)N1C[C@H](NC(=O)c2ccc(-n3ccccc3=O)cc2)[C@H](NC(=O)c2ccc(Cl)s2)C1 | 25 mL/min/kg | 1.1 L/kg | 0.7 h | 1.3 h | 16% | 9.19 | 0 nmol/mg/min | < 4.00 | < 4.68 | < 4.96 | < 4.70 | < 4.97 | > 5 µM | < 4.66 | < 4.68 | < 4.85 | 5.18 | 5.40 | Papp [2]: < 1.5 ×10⁻⁶ cm/s
CNC(=O)N1C[C@H](NC(=O)c2ccc(-n3ccccc3=O)cc2)[C@H](NC(=O)c2ccc(Cl)s2)C1 |  |  |  |  |  | 8.96 | 0 nmol/mg/min | < 4.00 |  |  |  |  |  |  |  |  |  |  | 
COC(=O)N1C[C@H](NC(=O)c2ccc(-n3ccccc3=O)cc2)[C@H](NC(=O)c2ccc(Cl)s2)C1 |  |  |  |  |  | 9.13 | 0 nmol/mg/min | < 4.00 |  |  |  |  |  |  |  |  |  |  | 
CC(=O)N1C[C@H](NC(=O)c2ccc(-n3ccccc3=O)cc2)[C@H](NC(=O)c2ccc(Cl)s2)C1 | 30 mL/min/kg | 2.4 L/kg | 0.8 h | 0.8 h | 5% | 9.24 | 0 nmol/mg/min | < 4.00 | < 4.68 | < 4.96 | < 4.70 | < 5.22 | > 5 µM | < 4.66 | < 4.68 | < 4.85 | 4.99 | 5.26 | Papp [2]: < 1.5 ×10⁻⁶ cm/s
O=C(N[C@H]1c2ccccc2C[C@H]1NC(=O)c1ccc(Cl)s1)c1ccc(-n2ccccc2=O)cc1 |  |  |  |  |  | 9.57 |  |  |  |  |  |  |  |  |  |  |  |  | remaining at 10 min [8]: 32%
O=C(N[C@H]1C[C@H](C(=O)O)C[C@H]1NC(=O)c1ccc(Cl)s1)c1ccc(-n2ccccc2=O)cc1 |  |  |  |  |  | 8.72 |  |  | < 4.68 | < 4.96 | < 4.70 | < 5.22 | > 5 µM | < 4.66 | < 4.68 | < 4.85 | < 4.96 | < 4.92 | 
CCOC(=O)N1C[C@H](NC(=O)c2ccc(-n3ccccc3=O)cc2)[C@H](NC(=O)c2ccc(Cl)s2)C1 | 43.3 mL/min/kg | 2.4 L/kg | 1.4 h | 2.7 h | 25% | 9.30 | 0 nmol/mg/min | < 4.00 | < 4.68 | < 4.96 | < 4.70 | < 5.22 | > 5 µM | < 4.66 | < 4.68 | < 4.85 | 5.13 | 5.40 | pKi [21]: 8.12; pKi [22]: 7.52; Papp [2]: 2.5 ×10⁻⁶ cm/s; pKi [23]: 9.14; pKi [24]: 8.59

From ChEMBL document CHEMBL1149671, “Enantiopure five-membered cyclicdiamine derivatives as potent and selective inhibitors of factor Xa. Improving in vitro metabolic stability via core modifications” (Bioorg Med Chem Lett, 2007)
